The values that follow come from ChEMBL document CHEMBL1129511 (J Med Chem, 1996).

Series [1] has as its system Bacteria. The series is described as follows: Michaelis-Menten constant for bacterial Carboxypeptidase. In a few lines: (§1)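 CPG2 kinetics adapted from the methotrexate CPG2 method. Prodrug and drug spectra were scanned from 200 to 350 nm, and the wavelength of maximal absorbance difference from glutamate release was chosen. Initial rates of prodrug conversion were measured at 1-100 µM prodrug with 0.05-1 Unit CPG2 to give Km and Vmax. kcat was Vmax divided by the amount of CPG2.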

A further series relates to LoVo. The series is described as follows: Inhibitory concentration was evaluated against colorectal tumar cell line LoVo. The class given is functional, cell-based. Conditions: Homo sapiens. In a few lines: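 Cells were exposed to compound in microtitre plates for 1 h, washed, then grown a further 3 days at 37 °C. They were fixed with TCA, and adherent cellular protein was measured by SRB staining. IC50 is the concentration giving 50% growth inhibition.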

Series [2] is described as follows: Half life period was reported. Format: ADME.
Series [3] has as its system Bacteria. The series is described as follows: Catalytic rate constant for bacterial Carboxypeptidase. In a few lines:
as §1

SMILES strings stand for the structures.

Consider `O=C(O)CC[C@H](NC(=O)Sc1ccc(N(CCCl)CCCl)cc1)C(=O)O`, for which the Km – broadly, the substrate concentration at which the rate is half of its maximum – with Bacteria [1] was found to be 50 µM. For the same molecule, the IC50 (usually the concentration that inhibits the measured activity by half) with LoVo is 100 µM. Moreover, the half-life (commonly the time in which the quantity being followed falls by half) in series [2] amounted to 32.2 min. This molecule also came in with a k cat with Bacteria [3] of 4 s⁻¹.

Take `O=C(O)CC[C@H](NC(=O)c1ccc(N(CCCl)CCCl)cc1)C(=O)O`: in the series on Bacteria [1], the Km stood at 3.4 µM. Further, the IC50 in the series with LoVo was > 500 µM. The half-life in series [2] is 660 min. Further, the k cat in the series with Bacteria [3] amounted to 700 s⁻¹.

As for `O=C(O)CC[C@H](NC(=O)Oc1ccc(N(CCCl)CCCl)cc1)C(=O)O`, the Km with Bacteria [1] came to 1 µM. In the series with LoVo, this molecule registered an IC50 of 200 µM. In series [2], this molecule gave a half-life of 31 min. Besides, the k cat in the series on Bacteria [3] worked out at 49 s⁻¹.

Consider `CS(=O)(=O)OCCN(CCCl)c1ccc(C(=O)O)cc1`, for which, in the series with LoVo, the IC50 worked out at 80 µM.

With `CS(=O)(=O)OCCN(CCCl)c1ccc(C(=O)N[C@@H](CCC(=O)O)C(=O)O)cc1`, the Km in the series with Bacteria [1] stood at 3.4 µM. Moreover, the IC50 with LoVo is > 500 µM. The half-life in series [2] came out at 46 min. Also, in the series with Bacteria [3], the k cat amounted to 583 s⁻¹.

Regarding `O=C(O)CC[C@H](NC(=O)Cc1ccc(N(CCCl)CCCl)cc1)C(=O)O`, in the series on Bacteria [1], the Km was 16 µM. Further, the IC50 with LoVo was > 500 µM. In addition, the half-life in series [2] worked out at 33 min. Besides, the k cat with Bacteria [3] came to 15 s⁻¹.

As for `O=C(O)CC[C@H](NC(=O)Nc1ccc(N(CCCl)CCCl)cc1)C(=O)O`, the Km with Bacteria [1] was 3 µM. Further, half-maximal inhibition in the series on LoVo (IC50) was put at 200 µM. Further, the half-life in series [2] was 16.9 min. This molecule also showed a k cat with Bacteria [3] of 7.5 s⁻¹.
